Data reported in ChEMBL document CHEMBL4190282, “The Conjugated Double Bond of Coniferyl Aldehyde Is Essential for Heat Shock Factor 1 Mediated Cytotoprotection” (J Nat Prod, 2017).
Active and inactive are the calls of the source. The rule behind the calls is not given here.

How the values were obtained:
[1] = molecular target: T1, Heat shock factor protein 1 (Homo sapiens) (UniProt Q00613); assay: Activation of HSF1 in human NCI-H460 cells expressing pGL4-hsp25 construct assessed as upregulation of hsp25 promoter activity at 10 to 30 uM after 12 hrs by luciferase reporter gene assay; format: cell-based
T1 sequence (whole entry): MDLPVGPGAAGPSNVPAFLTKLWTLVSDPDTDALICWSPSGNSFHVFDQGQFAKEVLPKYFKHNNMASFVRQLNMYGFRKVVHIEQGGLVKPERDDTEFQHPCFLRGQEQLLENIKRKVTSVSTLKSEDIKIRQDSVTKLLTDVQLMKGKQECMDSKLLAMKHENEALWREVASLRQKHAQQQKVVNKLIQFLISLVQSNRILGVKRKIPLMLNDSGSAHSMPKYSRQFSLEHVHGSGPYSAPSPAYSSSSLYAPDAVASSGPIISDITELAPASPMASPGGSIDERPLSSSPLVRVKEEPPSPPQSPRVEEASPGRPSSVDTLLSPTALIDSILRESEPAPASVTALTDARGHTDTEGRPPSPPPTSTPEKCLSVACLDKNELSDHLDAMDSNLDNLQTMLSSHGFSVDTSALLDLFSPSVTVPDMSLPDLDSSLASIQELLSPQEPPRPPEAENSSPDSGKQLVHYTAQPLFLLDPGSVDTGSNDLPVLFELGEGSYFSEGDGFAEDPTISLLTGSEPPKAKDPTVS
How it was run: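 NCI-H460 cells stably carrying hsp25 or hsp70 promoter–luciferase reporters, seeded, treated after 24 h at 10 or 30 μM and harvested 12 h later. Lysate luciferase normalized to β-galactosidase; mean of three independent experiments, fold-change vs negative control.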

L132 = assay: Cytotoxicity against human L-132 cells assessed as reduction in cell viability up to 20 uM after 24 hrs by MTT assay; format: cell-based; settings: l132, 24 h
How it was run: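 L132 cells treated 24 h at indicated doses up to 20 μM. MTT (5 mg/mL in PBS) 4 h at 37 °C, formazan dissolved in DMSO, absorbance at 540 nm converted to cell number via calibration curve. Celastrol positive control.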

MEF [2] = assay: Cytoprotective activity against cisplatin-induced PARP cleavage in HSF1 deficient MEF at 3 uM pretreated for 1 hr followed by cisplatin addition measured after 24 hrs by immunoblotting analysis; format: functional, cell-based; settings: Mus musculus
How it was run: (§1)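 HSF1+/+ or HSF1−/− MEFs in DMEM with heat-inactivated 10% FBS, nonessential amino acids, glutamine, HEPES, 37 °C, 5% CO2. 1 h pretreatment at 3 μM, then 0.5 μM paclitaxel or 20 μM cisplatin for 24 h, or 10 Gy 137Cs γ-rays (3.81 Gy/min) for 48 h. Cleaved PARP and caspase-3 immunoblotted; bands normalized to loading control, fold-change vs negative control, ≥3 independent experiments.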

MEF [3] = assay: Cytoprotective activity against cisplatin-induced caspase3 cleavage in HSF1 deficient MEF at 3 uM pretreated for 1 hr followed by cisplatin addition measured after 24 hrs by immunoblotting analysis; format: functional, cell-based; settings: Mus musculus; how it was run: as §1
MEF [4] = assay: Cytoprotective activity against IR-induced caspase3 cleavage in HSF1 deficient MEF at 3 uM pretreated for 1 hr followed by 10 Gy irradiation measured after 48 hrs by immunoblotting analysis; format: functional, cell-based; settings: Mus musculus; how it was run: as §1
[5] = molecular target: T2, Heat shock factor protein 1 (Mus musculus) (UniProt P38532); assay: Activation of HSF1 in MEF assessed as protection against paclitaxel-induced caspase3 cleavage at 3 uM pretreated for 1 hr followed by paclitaxel addition measured after 24 hrs by immunoblotting analysis; format: cell-based; how it was run: as §1
T2 sequence (whole entry): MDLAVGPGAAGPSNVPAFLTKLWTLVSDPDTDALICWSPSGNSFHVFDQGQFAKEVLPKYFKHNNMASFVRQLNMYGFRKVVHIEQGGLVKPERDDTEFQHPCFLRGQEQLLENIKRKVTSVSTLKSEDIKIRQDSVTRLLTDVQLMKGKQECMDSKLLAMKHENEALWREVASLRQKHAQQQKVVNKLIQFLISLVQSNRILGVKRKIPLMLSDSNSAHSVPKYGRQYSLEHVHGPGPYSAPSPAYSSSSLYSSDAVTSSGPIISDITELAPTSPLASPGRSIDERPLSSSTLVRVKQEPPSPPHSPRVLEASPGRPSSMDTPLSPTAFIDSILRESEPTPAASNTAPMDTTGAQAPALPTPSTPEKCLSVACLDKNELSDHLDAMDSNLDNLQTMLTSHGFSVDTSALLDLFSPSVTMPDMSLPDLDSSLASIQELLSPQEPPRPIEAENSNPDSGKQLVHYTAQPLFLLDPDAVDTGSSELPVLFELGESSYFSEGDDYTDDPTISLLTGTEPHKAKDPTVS

[6] = molecular target: T2, Heat shock factor protein 1 (Mus musculus); assay: Activation of HSF1 in MEF assessed as protection against cisplatin-induced caspase3 cleavage at 3 uM pretreated for 1 hr followed by cisplatin addition measured after 24 hrs by immunoblotting analysis; format: cell-based; how it was run: as §1
[7] = molecular target: T2, Heat shock factor protein 1 (Mus musculus); assay: Activation of HSF1 in MEF assessed as protection against IR-induced PARP cleavage at 3 uM pretreated for 1 hr followed by 10 Gy irradiation measured after 48 hrs by immunoblotting analysis; format: cell-based; how it was run: as §1
[8] = molecular target: T2, Heat shock factor protein 1 (Mus musculus); assay: Activation of HSF1 in MEF assessed as protection against IR-induced caspase3 cleavage at 3 uM pretreated for 1 hr followed by 10 Gy irradiation measured after 48 hrs by immunoblotting analysis; format: cell-based; how it was run: as §1
Mus musculus [9] = assay: Protection against IR-induced bone marrow damage in ICR mouse at 10 mg/kg, ip administered once before and three times after 4.5 Gy irradiation measured after 9 days by hematoxylin and eosin staining based assay; format: functional, organism-based
How it was run: (§2)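 Female ICR mice (5–6 weeks) given 4.5 Gy whole-body IR, dosed ip at 10 mg/kg once before and three times after IR; 5 per group, sacrificed day 9. BM cellularity from H&E (hematopoietic cells per 200×200 μm area); peripheral WBC, lymphocytes, neutrophils; Ki67 IHC counted in five fields per femur; relative spleen weight vs control. Means ± SD, Student's t test.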

Mus musculus [10] = assay: Protection against IR-induced reduction in circulating neutrophils in ICR mouse at 10 mg/kg, ip administered once before and three times after 4.5 Gy irradiation measured after 9 days; format: functional, organism-based; how it was run: as §2
Mus musculus [11] = assay: Protection against IR-induced reduction in circulating lymphocytes in ICR mouse at 10 mg/kg, ip administered once before and three times after 4.5 Gy irradiation measured after 9 days; format: functional, organism-based; how it was run: as §2
Mus musculus [12] = assay: Protection against IR-induced reduction in cellular proliferation in ICR mouse at 10 mg/kg, ip administered once before and three times after 4.5 Gy irradiation measured after 9 days by Ki67 staining-based immunohistochemical analysis; format: functional, organism-based; how it was run: as §2
[13] = molecular target: T1, Heat shock factor protein 1 (Homo sapiens); assay: Activation of HSF1 in human L132 cells assessed as increase in HSP70 protein levels at 3 uM after 6 to 24 hrs by immunoblotting analysis; format: cell-based
How it was run: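 L132 cells treated at 3 μM for 12 h, or at various doses for 12 h, or at 3 μM over a time course. Lysates resolved by SDS-PAGE, blotted to nitrocellulose, milk-blocked, primary antibodies 18 h at 4 °C, ECL detection. HSP27, HSP70 and Ser326-phospho-HSF1 bands normalized to loading control; ≥3 independent experiments; celastrol 1 μM positive control.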

Row | Activity [1] | Activity [5] | Activity [6] | Activity [7] | Activity [8] | Activity [13] | Compound | Activity (L132) | Activity (MEF [2]) | Activity (MEF [3]) | Activity (MEF [4]) | Activity (Mus musculus [9]) | Activity (Mus musculus [10]) | Activity (Mus musculus [11]) | Activity (Mus musculus [12])
1 | Active | Active | Active | Active | Active | Active | COc1cc(/C=C/CO)ccc1O [CONIFERYL ALCOHOL] | Non-Toxic | inactive | inactive | inactive | Active | Active | Active | Active
2 | Active | Active | Active | Active | Active | Active | COc1cc(/C=C/C=O)ccc1O [CONIFERYL ALDEHYDE] | Non-Toxic | inactive | inactive | inactive | Active | Active | Active | Active
